Assay outcomes: PubChem, Sanford-Burnham Center for Chemical Genomics
697 NFkB inh = lowers PMA/ionomycin-induced NF-kB signal in 697 B cells | 697 B-cell NF-kB luciferase reporter, 16 h | inhibition, % at 4 µM | 330,000 compounds, 0.33% hits; in the data active = inhibition above about 35%
Gli-Sufu antag = Gli-Sufu pathway antagonism | inhibition, % at 5 µM | 340,000 compounds, 0.74% hits | Sufu-KO-LIGHT fibroblasts, Gli luciferase reporter luminescence;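 active = inhibition above about 55%, limit read from the data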
iPSC survival up = increases survival of single human iPS cells; hiPSC single-cell survival, ATPlite luminescence; 100% = ROCK inhibitor wells, 0% = DMSO; survival enhancement, % at 20 µM; 360,000 compounds, 0.044% hits; AID 602274; in the data active = survival enhancement above about 18%;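 also: cells exposed to compounds for 16 hours before the ATP read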
Jurkat NFkB inh = lowers PMA/ionomycin-induced NF-kB signal in Jurkat cells. PMA/ionomycin-induced NF-kB luciferase reporter, luminescence. inhibition, % at 4 µM. 330,000 compounds, 0.53% hits; in the data active = inhibition above about 50%
TAG inh = triacylglycerol accumulation inhibition; H9c2 cells, Nile Red lipid (TAG) fluorescence; cells loaded with 200 µM oleic acid; inhibition, % at 12.5 µM; 230,000 compounds, 0.66% hits; AID 651582;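 active = pattern-corrected inhibition of lipid staining of at least 50% with the nuclear-stain viability signal not falling by more than 50%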
Hep lipid drop = modulators of hepatic lipid droplet formation. AML12 mouse hepatocytes, oleate lipid droplets, BODIPY imaging. inhibition, % at 6.5 µM. 240,000 compounds, 0.4% hits. AID 1656;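 active = lipid droplet intensity inhibited by at least 50%, with more than 500 cells counted; inconclusive = wells with under 300 cells, treated as cytotoxic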
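Assay system: AML12 mouse liver cells | Compound: 6.5 µM single-point dosing | Schedule: Overnight exposure | Technique: Fluorescence imaging, 20x objective, two fields per well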
Jurkat NFkB conf = inhibitors of the PMA/ionomycin-induced NF-kB reporter in Jurkat cells, retest | shares compounds with Jurkat NFkB inh | Jurkat NF-kB luciferase, 16 h | inhibition, % at 4 µM | 2,700 compounds, 27% hits | AID 435020;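 active = inhibition reaching about 45% at 4 µM in either replicate, limit read from the data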
A number is an active result; . = inactive; ? = inconclusive; / = not tested or not shown. Most compounds without a hit are left out; they make up all but 1.8% or so of the library.

SMILES	697 NFkB inh	Gli-Sufu antag	iPSC survival up	Jurkat NFkB inh	TAG inh	Hep lipid drop	Jurkat NFkB conf
CCCN(CCC)CCCNC(=O)c1ccc2c(c1)N(CC)C(=O)c1ccccc1S2=O (stereo unspecified)	.	.	.	.	.	/	/
COc1cc(OC)c(/C=C2\C(=O)Nc3ccccc32)c(OC)c1	.	.	/	56	/	/	54
O=C(NC1CCCCC1)C(c1ccc(F)cc1)N(Cc1ccco1)C(=O)CN1C(=O)c2ccccc2S1(=O)=O (stereo unspecified)	.	.	.	.	/	.	/
Cc1cccc(NC(=S)N2CCN(c3ccc(F)cc3)CC2)c1	.	.	.	.	/	.	/
COc1ccc(NC(=O)c2c(N)no[n+]2[O-])cc1	.	.	.	.	.	.	/
C=CCN1C(=O)/C(=C/c2ccc(-c3ccc(F)cc3)o2)SC1=S	.	.	.	.	.	.	/
COc1ccccc1-c1nc(-c2ccc(Br)o2)no1	.	.	.	.	.	/	.
CC(OC(=O)CSc1ccc(F)cc1)C(=O)NC1(C#N)CCCCC1 (stereo unspecified)	.	.	.	.	.	.	/
CC(C)(C)OC(=O)NCCCCCNC(=O)c1[nH]cnc1C(=O)Nc1cccc(Cl)c1	.	.	.	.	.	/	/
CCCCN(C(=O)COC(=O)CSc1ccc([N+](=O)[O-])cc1)c1c(N)n(CCC)c(=O)[nH]c1=O	.	.	.	.	.	/	/
O=C(c1ccc2c(=O)n3c(nc2c1)CCCCC3)N1CCN(c2cccc(Cl)c2)CC1	.	.	.	.	.	.	/
CC(C)(C)c1ccc(C(=O)O/N=C(\N)c2ccccc2)cc1	.	89	.	71	/	/	85
Cc1[nH]c(C)c(S(=O)(=O)NCC(C)c2ccccc2)c1C(=O)N1CCCCC1 (stereo unspecified)	.	.	.	.	/	.	/
CCCCN(C)CCNC(=O)C(NC(=O)C1CCC(C)CC1)C(C)C (stereo unspecified)	.	.	.	.	.	.	/
O=C(Cc1cccs1)N1CCN(S(=O)(=O)c2cc(Cl)ccc2Cl)CC1	.	.	.	.	.	/	/
COc1ccc(Nc2nc(N)c(C(=O)c3ccc(OC)cc3)s2)cc1	.	.	.	.	/	.	.
COc1cc2ncnc(NCc3ccccc3C)c2cc1OC	.	.	.	.	.	.	/
Cc1ccc(-n2c(C)cc(C(=O)NS(=O)(=O)c3ccc(C)cc3)c2C)cc1	.	.	.	.	.	.	/
COC(=O)c1ccc(C(=O)OC)c(NC(=O)Nc2ccc3c(c2)OCO3)c1	.	.	.	.	.	.	/
O=C(Cc1cn2ccsc2n1)Nc1nc2c(s1)CCCC2	.	.	.	.	.	/	/
Cc1cc(C)cc(C(=O)Nc2nc3ccccc3[nH]2)c1	.	.	.	.	/	.	/
Cc1ccc(NC(=O)CCNC(=O)c2ccco2)cc1Cl	.	.	.	.	/	.	/
CSc1cccc(NC(=O)CCS(=O)(=O)c2cccc3nonc23)c1	.	.	.	.	/	.	/
COc1cc(/C=C(\C#N)C(=O)Nc2cccc(C(=O)O)c2)ccc1OCc1ccc(Cl)cc1	.	.	.	.	/	/	.
COc1ccc(NS(=O)(=O)c2ccc(C)c(C(=O)OC(C)C(=O)N3CCOCC3)c2)cc1 (stereo unspecified)	.	.	.	.	.	/	/
SMILES	697 NFkB inh	Gli-Sufu antag	iPSC survival up	Jurkat NFkB inh	TAG inh	Hep lipid drop	Jurkat NFkB conf
Cc1c(C)c(C)c(CO/N=C/c2cccs2)c(C)c1C	.	.	.	.	.	.	/
CC1=Nc2cc(C(=O)O)ccc2Sc2c(C)ccc(C)c21	.	.	.	.	.	.	/
COc1ccccc1CNS(=O)(=O)c1ccc(-c2cnc(C3CC3)o2)cc1	.	.	.	51	/	.	50
CCCCNc1cc(C)nc(NCc2ccccc2)n1	.	.	.	70	.	/	.
CCCC(=O)NC(c1ccc(OC)cc1)c1ccc2cccnc2c1O (stereo unspecified)	.	.	.	62	.	.	60
COc1ccc2oc(C(=O)Nc3nc4ccccc4[nH]3)c(C)c2c1	.	.	.	.	.	.	.
COc1ccc2[nH]c3c(C)c4ccncc4c(C)c3c2c1	.	.	.	52	/	.	.
O=C(NC1CCCCC1)c1nn2c(C(F)(F)F)cc(-c3ccco3)nc2c1Br	.	.	.	.	.	/	/
CCCCOC(=O)C1=C(C)NC(=O)NC1c1cccc([N+](=O)[O-])c1 (stereo unspecified)	.	.	.	.	.	.	/
Cc1cccc(N(C)S(=O)(=O)c2c(C)noc2C)c1	.	.	.	.	/	.	/
O=[N+]([O-])c1cc(S(=O)(=O)N2CCCCC2)ccc1NCCCN1CCOCC1	.	.	.	.	.	.	/
Cc1ccc(CSc2nnc(NC(=O)C3=COCCO3)s2)cc1	.	.	.	.	.	/	/
CCCCN(C)C(=O)Cn1ncc2c3ccccc3n(CCC)c2c1=O	.	.	.	.	/	.	/
O=C(CN1C(=O)c2cccnc2Oc2ccc(Cl)cc21)N1CCCC1	.	.	.	.	/	.	/
CCCNS(=O)(=O)c1ccc(CCC(=O)N2CCN(c3ccc(F)cc3)CC2)cc1	.	.	.	.	.	.	/
Nc1[nH]n(-c2ccccc2)c(=O)c1N=Nc1ccccc1	.	.	.	.	.	.	/
Cn1c(=O)ccc2ccccc21	/	/	.	/	/	/	/
COc1ccc(-c2nc3cc([N+](=O)[O-])ccc3o2)cc1	.	.	.	.	.	.	.
CCOC(=O)c1c(C)[nH]c(-c2csc(C)n2)c1C	.	.	.	.	.	.	/
CCOc1ccc(CNC(=O)CCCn2ccc3cc(S(=O)(=O)N4CCCC4)ccc32)cc1	.	.	.	.	/	.	/
Cc1cccc[n+]1CCCCCCCCCC[n+]1ccccc1C	.	.	.	.	.	.	/
COc1ccc(C2=NN(C(C#N)c3ccc(OC)c(OC)c3)C(c3ccccc3)C2)cc1 (stereo unspecified)	.	.	.	.	.	.	.
CC(=NCCc1c(C)[nH]c2ccc(OC(F)(F)F)cc12)C1=C(O)CC(c2ccccc2)CC1=O (stereo unspecified)	.	.	.	57	.	.	.
COc1ccc(OC)c(CCNC(=O)CCc2nnc3ccc(N4CCOCC4)nn23)c1	.	/	.	.	/	.	/
CC(C)(CO)NCC#Cc1ccccc1	.	.	.	.	.	.	/
CC(C)(C)C1CCC(=NNC(=O)C(=O)NCc2ccco2)CC1 (stereo unspecified)	.	.	.	.	.	.	/
CCOc1ccc(NC(=O)CN2C(=O)COc3ccccc32)cc1	.	/	.	.	/	.	/
CCc1c(C#N)c(SCCC(=O)Nc2ccc(F)cc2)nc2c1C(=O)CC(C)(C)C2	.	.	.	.	/	.	/
CCC(=O)Nc1nc(-c2ccc3c(c2)OCCO3)cs1	.	.	.	.	.	.	/
Cc1ccc(CNC(=O)CSc2nc(=O)n3cccc(C)c3n2)cc1	.	.	.	.	.	/	/
